For experiment [1], the system named is HEK293T. The experiment in a line: Metal chelating activity assessed as inhibition of human DMT1 expressed in HEK293T cells by measuring inhibition of radiolabeled 55Fe2+ uptake at 10 uM preincubated with compound for 5 mins followed by incubation with Fe2+ and radiolabeled 55Fe2+ for 15 mins at extracellular pH of 5.5 by scintillation counting analysis. The conditions noted are these: time 20.0 min. The format is cell-based. The gist of the method: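 HEK293T cells were seeded 30,000/well and transiently transfected with DsRED-hDMT1 by Lipofectamine 24 h later; assays ran the next day. After a wash in uptake solution, cells got a 5 min compound preincubation, then 15 min RT uptake in pH 5.5 uptake solution with 100 μM ascorbate, Fe²⁺ and ⁵⁵Fe²⁺ (0.5 μCi/mL). An ice-cold pH 7.5 wash followed, then scintillation counting, with cpm converted to influx rates.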

Experiment [2] addresses T1, Natural resistance-associated macrophage protein 2 (Homo sapiens, UniProt P49281).
T1 sequence (P49281 whole entry): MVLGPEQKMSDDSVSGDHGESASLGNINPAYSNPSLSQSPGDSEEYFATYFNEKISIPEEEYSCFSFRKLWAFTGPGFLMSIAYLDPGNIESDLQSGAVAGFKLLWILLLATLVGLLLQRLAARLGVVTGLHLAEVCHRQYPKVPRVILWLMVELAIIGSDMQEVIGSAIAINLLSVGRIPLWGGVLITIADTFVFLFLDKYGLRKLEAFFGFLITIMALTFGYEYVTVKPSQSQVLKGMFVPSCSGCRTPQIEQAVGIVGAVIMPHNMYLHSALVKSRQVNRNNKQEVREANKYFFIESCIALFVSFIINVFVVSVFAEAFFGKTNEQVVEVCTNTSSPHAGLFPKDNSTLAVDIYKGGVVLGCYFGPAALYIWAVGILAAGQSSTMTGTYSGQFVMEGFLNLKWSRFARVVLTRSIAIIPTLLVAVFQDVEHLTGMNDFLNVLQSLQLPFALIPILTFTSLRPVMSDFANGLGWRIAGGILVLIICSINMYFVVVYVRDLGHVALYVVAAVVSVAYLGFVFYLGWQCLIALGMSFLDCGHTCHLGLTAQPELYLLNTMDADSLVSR
The experiment in a line: Inhibition of human DMT1 expressed in Xenopus oocytes assessed as inhibition of channel currents at -50 mV holding potential by two-electrode voltage clamp assay. The format is cell-based. To be noted: oocyte. The gist of the method:
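Xenopus oocytes were injected with 20 ng hDMT1 cRNA and used 3–5 days later. Holding current at Vh −50 mV was recorded, low-pass filtered at 500 Hz and digitized at 5 kHz.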

Experiment [3] is described as follows: Metal chelating activity assessed as compound-Cd2+ complex formation at ratio of 2:1 at 0.4 mM in aqueous buffer of pH 7.4 by isothermal titration calorimetry. The gist of the method:
(§1)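 Cadmium chloride titrated into 0.4 mM compound (from 10 mM DMSO stock) at 25 °C, stirring 750 rpm. Buffer was 20 mM HEPES/150 mM NaCl pH 7.5 or 20 mM MES/150 mM NaCl pH 5.5. First injection 0.4 μL, then 2 μL every 150 s. Buffer/DMSO control titrations run. Fit to a one-set-of-sites model, with fitting errors on KD.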

Experiment [4] can be described thus: Metal chelating activity assessed as compound-Fe2+ complex formation by measuring precipitation at 10 uM incubated with radilolabeled-55Fe2+ for 15 mins in aqueous buffer of pH 7.4 by scintillation counting analysis. The gist of the method: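 Uptake solution (pH 7.4) with 1 μM Fe2+, 100 μM ascorbic acid, 0.5 μCi/mL 55Fe2+ and 10 μM compound, incubated 15 min at RT in polypropylene tubes. Aliquots taken in quadruplicate for scintillation counting of remaining 55Fe2+.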

The nature of experiment [5]: Metal chelating activity assessed as compound-Fe2+ complex formation at 20 uM preincubated with Fe2+ for 5 mins followed by calcein challenge in aqueous buffer of pH 5.5 and measured after 5 mins by calcein quenching assay. The conditions noted are these: time 10.0 min.
Experiment [6] relates to HEK293T. The experiment in a line: Metal chelating activity assessed as inhibition of human ZIP8 expressed in HEK293T cells by measuring inhibition of radiolabeled 55Fe2+ uptake at 10 uM preincubated with compound for 5 mins followed by incubation with Fe2+ and radiolabeled 55Fe2+ for 15 mins at extracellular pH of 7.4 by scintillation counting analysis. To be noted: time 20.0 min. The format is cell-based. The gist of the method:
(§2)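 HEK293T cells were seeded 30,000/well and transiently transfected with DsRED-hZIP8 by Lipofectamine 24 h later; assays ran the next day. Cells got a 5 min compound preincubation, then 15 min RT uptake with 100 μM ascorbate, Fe²⁺ and ⁵⁵Fe²⁺ (0.5 μCi/mL). An ice-cold wash followed, then scintillation counting, with counts converted to influx rates.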

Experiment [7] in a line: Metal chelating activity assessed as compound-Cd2+ complex formation by measuring precipitation at 0.4 mM in aqueous buffer of pH 5.5 by isothermal titration calorimetry. The gist of the method: as §1
(In ITC the heat of successive injections is recorded.)

Experiment [8] in a line: Metal chelating activity assessed as compound-Fe2+ complex formation by UV-Vis titration based analysis.
A short description of experiment [9]: Metal chelating activity assessed as compound-Cd2+ complex formation by UV-Vis titration based analysis.
A short description of experiment [10]: Metal chelating activity assessed as inhibition of human ZIP8 expressed in HEK293T cells by measuring inhibition of radiolabeled 55Fe2+ uptake preincubated with compound for 5 mins followed by incubation with Fe2+ and radiolabeled 55Fe2+ for 15 mins at extracellular pH of 7.4 by scintillation counting analysis. The class given is cell-based. The conditions noted are these: HEK-293T. The gist of the method: as §2

Experiment [11] can be described thus: Metal chelating activity assessed as compound-Fe2+ complex formation by measuring precipitation at 10 uM incubated with radilolabeled-55Fe2+ for 15 mins in aqueous buffer of pH 7.4 by scintillation counting analysis.
In experiment [12] the target is T2, Natural resistance-associated macrophage protein 2 (Homo sapiens) (UniProt P49281).
T2 sequence (whole entry): T1 sequence (P49281 whole entry)
The experiment in a line: Inhibition of human DMT1 expressed in Xenopus laevis oocytes assessed as reduction in radiolabeled 55Fe2+ uptake at 10 uM preincubated for 5 mins followed by incubation with Fe2+ and radiolabeled 55Fe2+ and measured after 10 mins by scintillation counting method relative to control. The class given is cell-based. To be noted: Oocyte, time 15.0 min. The gist of the method: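 Xenopus oocytes injected with 20 ng hDMT1 cRNA, tested 3-5 days later, 10-15 oocytes per condition. 5 min RT in pH 5.5 transport medium with 10 μM compound, then 10 min with compound, 100 μM ascorbate, 1 μM Fe2+ and 0.5 μCi/mL 55Fe2+. Ice-cold rinse with 250 μM Fe2+, SDS solubilization, scintillation counting. Compound-free and non-injected oocytes run in parallel.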

Experiment [13] deals with T2, Natural resistance-associated macrophage protein 2 (Homo sapiens). Kind of experiment: Inhibition of human DMT1 expressed in HEK293T cells by measuring inhibition of radiolabeled 55Fe2+ uptake at 10 uM preincubated with compound for 5 mins followed by incubation with Fe2+ and radiolabeled 55Fe2+ for 15 mins at extracellular pH of 5.5 by scintillation counting analysis. The format is cell-based. To be noted: time 20.0 min. The gist of the method:
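HEK293T cells seeded at 30,000/well 48 h ahead and transiently transfected 24 h later with DsRED-hDMT1. After wash in uptake buffer, 5 min preincubation with compound, then 15 min at RT in pH 5.5 uptake solution with 100 μM ascorbic acid, Fe2+ and 55Fe2+ (0.5 μCi/mL). Ice-cold pH 7.5 wash, scintillation counting, cpm converted to influx rate.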

Experiment [14] addresses T1, Natural resistance-associated macrophage protein 2. The experiment in a line: Inhibition of human DMT1 expressed in HEK293 cells assessed as inhibition of radiolabeled 55Fe2+ uptake incubated for 1 hr by microplate scintillation counting analysis. The format is cell-based. To be noted: in the assay text read “incubated for 15 mins” for “incubated for 1 hr”. The gist of the method: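 HEK293 cells stably expressing DsRED-hDMT1 were cultured in DMEM with 10% FBS, 10 mM HEPES and 1 mM Na-pyruvate, and seeded 50,000/well 24 h ahead. Cells got a 5 min compound preincubation, then 15 min RT uptake at pH 5.5 with 100 μM ascorbate, Fe²⁺ and ⁵⁵Fe²⁺ (0.5 μCi/mL). After an ice-cold pH 7.5 wash, cells sat 1 h in scintillant. Counts were converted to influx rates and fitted with a 4-parameter sigmoid for IC50.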

The structures appear in SMILES notation. Active and inactive are the calls of the source. The calls are words filed in the database; no cut-off is given here.

Data on 18 compounds can be found in ChEMBL document CHEMBL4699420, “Pyrazolyl-pyrimidones inhibit the function of human solute carrier protein SLC11A2 (hDMT1) by metal chelation” (RSC Med Chem, 2020).

The inhibition is the change of the read-out against control, counted positive when it falls. As for `Cc1cc(=O)[nH]c(-n2nc(C(C)(C)C)cc2C)n1`, the inhibition in the experiment with HEK293T [1] was below 20%.
What is called IC50 is the midpoint of a concentration-inhibition curve. For the compound `Cc1cc(=O)[nH]c(-n2nc3c(c2C)CCCC3)n1`, the outcome (in the experiment with HEK293T [1]; in experiment [3]; in experiment [4]; in experiment [5]; with HEK293T [6]; in experiment [7]) was Active. Further, the figures for the IC50 entry in experiment [2] and in experiment [10] were “Not Active” and 1.4 µM, respectively. Besides, the result in experiment [8] and in experiment [9] was inactive.
Take `Cc1cc(=O)[nH]c(-n2nc(C)c(Cc3ccccc3)c2C)n1`: the inhibition in the experiment on HEK293T [1] is below 20%.
On to `Cc1cc(C)nc(-n2nc(C)cc2C)n1`, for which, in the experiment on HEK293T [1], the inhibition is below 20%.
Consider `Cc1cc(=O)[nH]c(-n2nc3c(c2C)COCC3)n1`, for which, in the experiment on HEK293T [1], the inhibition is below 20%.
Same read-out and setting: then `Cc1cc(=O)[nH]c(-n2[nH]c(C)c(C(=O)Nc3cccc(C(F)(F)F)c3)c2=O)n1`, with below 20%; and `Cc1cc(=O)[nH]c(-n2nc(-c3ccccc3)cc2C)n1`, with below 20%; and `Cc1cc(=O)[nH]c(-n2[nH]c(C)c(Cc3ccccc3)c2=O)n1`, with below 20%.
As to `Cc1cc(O)nc(-n2nc(C)cc2C)n1`, the outcome with HEK293T [1] and in the experiment on HEK293T [6] was Active. Also, the result in [4] and in experiment [5] was inactive.
Consider `Cc1nn(-c2ccccn2)c(O)c1C(=O)Nc1cccc(C(F)(F)F)c1`, for which the result (in the experiment on HEK293T [1]; in experiment [4]; in [5]; in the experiment on HEK293T [6]; in experiment [11]) was Active.
`CCc1cc(=O)[nH]c(-n2[nH]c(C)cc2=O)n1`: the inhibition with HEK293T [1] is below 20%.
On to `Cc1cc(=O)[nH]c(-n2nc(C)c(-c3ccccc3)c2C)n1`, for which the inhibition with HEK293T [1] was below 20%.
As to `CCOC(=O)c1cnc(-n2[nH]c(C)cc2=O)[nH]c1=O`, in the experiment on HEK293T [1], the inhibition was below 20%.
The same measure, in the same setting: for `Cc1cc(=O)[nH]c(-n2nc3c(c2C)CCC3)n1` the value was below 20%.
As for `N=C(N)SCc1cccc2c1oc1c(CSC(=N)N)cccc12`, the result (in [4]; in the experiment on HEK293T [6]) was inactive. Further, the inhibition in experiment [12] stood at 100%. For the same compound, in [13], the inhibition result is “Active”.
With `Cc1cc(=O)[nH]c(-n2nc3c(c2C)CNCC3)n1`, the inhibition in the experiment on HEK293T [1] was below 20%.
Still for that read-out and setting: for `CCc1cc(=O)n(-c2nc(C)cc(=O)[nH]2)[nH]1` the value was below 20%.
For `N=C(N)SCc1cccc(CSC(=N)N)c1`, the IC50 in [14] amounted to 7 µM.
